The record followed here is ChEMBL document CHEMBL1148785, “Second generation tetrahydroquinoline-based protein farnesyltransferase inhibitors as antimalarials” (J Med Chem, 2007).

“And” between values parts separate entries of the source, which are not always exact repeats. Equal entries are not always repeated.

Assay [1] relates to Plasmodium falciparum. The assay is described as follows: Inhibition of Plasmodium falciparum protein farnesyltransferase at 5 nM by scintillation proximity assay. For orientation: In a scintillation proximity assay essentially only radioactivity close to the scintillant gives light.
The test system of assay [2] is Plasmodium falciparum. Nature of the assay: Antimalarial activity against Plasmodium falciparum K1. The format is functional. Particulars: read-out: ED50 (the source's name). Put shortly: (§1)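 Asynchronous culture in type A+ erythrocytes at 0.5% parasitemia and 0.5% hematocrit, grown in RPMI-1640 with 20% heat-inactivated human A+ plasma. Compound was serially diluted from a top final 5 µM, with DMSO vehicle as 100% growth. Plates ran 48 h at 37 °C under 5% CO2/5% O2/90% N2, then [3H]-hypoxanthine (0.3 µCi) for 24 h. Filter-harvested counts were corrected for the uninfected-RBC background. ED50 by linear regression; duplicates averaged.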

Assay [3] concerns Plasmodium falciparum. The assay is described as follows: Inhibition of Plasmodium falciparum protein farnesyltransferase at 50 nM by scintillation proximity assay.
Assay [4] deals with Plasmodium falciparum. Nature of the assay: Antimalarial activity against Plasmodium falciparum 3D7. The format is functional. Particulars: read-out: ED50 (the source's name). A digest of the protocol:
as §1

The subject of assay [5] is Plasmodium falciparum. The assay is described as follows: Inhibition of Plasmodium falciparum protein farnesyltransferase at 0.5 nM by scintillation proximity assay.

As usually defined, the inhibition is how much of the control response was suppressed. On to `Cn1cncc1CN1CC(N(Cc2cccc(-n3cccc3)c2)S(=O)(=O)c2ccccn2)Cc2cc(C#N)ccc21` (configuration not stated), for which the inhibition in assay [1] stood at 69%; in assay [3] it was 97%. Also, the EC50 in assay [2] (Plasmodium falciparum, K1) is 617 nM; in assay [4] (Plasmodium falciparum, 3D7), 143 nM.
For the compound `Cn1cncc1CN1CC(N(Cc2ccccc2F)C(=O)c2cnns2)Cc2cc(C#N)ccc21` (configuration not stated), the inhibition is 13% in assay [5] and 66% in assay [1]. Besides, the EC50 in assay [4] (Plasmodium falciparum, 3D7) was determined as 340 nM.
On to `Cn1cnc(S(=O)(=O)N(Cc2ccc(S(=O)(=O)c3ccccc3)cc2)C2Cc3cc(C#N)ccc3N(Cc3cncn3C)C2)c1` (configuration not stated), for which the inhibition in assay [5] was determined as 30%; in assay [1], 90%; in assay [3] it was 99%. Moreover, the EC50 in assay [4] (Plasmodium falciparum, 3D7) was determined as 390 nM.
In the same order, the values of `CCC(C)NC(=O)c1ccc2c(c1)CC(N(CC(=O)NC(C)(C)C)S(=O)(=O)c1cn(C)cn1)CN2Cc1cncn1C` (configuration not stated) are 0%, 2%, 35% and above 5000 nM.
In turn, `Cn1cnc(S(=O)(=O)N(Cc2ccccc2)C2Cc3cc(C#N)ccc3N(Cc3cnc[nH]3)C2)c1` (configuration not stated) registered an inhibition in assay [3] of 93%. In assay [4] (Plasmodium falciparum, 3D7), the EC50 turned out to be 120 nM.
As for `CCS(=O)(=O)c1ccc(CN(C2Cc3cc(C#N)ccc3N(Cc3cncn3C)C2)S(=O)(=O)c2cn(C)cn2)cc1` (configuration not stated), the inhibition in assay [5] is 77%; in assay [1], 100%; in assay [3] it was 100%. Moreover, the EC50 in assay [4] (Plasmodium falciparum, 3D7) was 40 nM.
For the compound `Cn1cncc1CN1CC(N(CCN2C(=O)c3ccccc3C2=O)S(=O)(=O)c2ccccn2)Cc2cc(C#N)ccc21` (configuration not stated), the inhibition was found to be 46% in assay [5], 77% in assay [1] and 96% in assay [3]. The EC50 in assay [4] (Plasmodium falciparum, 3D7) was found to be 1880 nM.
Take `Cn1cncc1CN1CC(N(Cc2ccc(S(C)(=O)=O)cc2)S(=O)(=O)c2cccc(F)c2)Cc2cc(C#N)ccc21` (configuration not stated): the inhibition amounted to 8% in assay [5], 67% in assay [1] and 96% in assay [3]. In addition, in assay [4] (Plasmodium falciparum, 3D7), the EC50 worked out at 600 nM.
Regarding `Cn1cncc1CN1CC(N(CC2CCNCC2)S(=O)(=O)c2ccccn2)Cc2cc(C#N)ccc21` (configuration not stated), the inhibition in assay [5] came to 0%; in assay [1], 6%; in assay [3], 18%.
For the compound `Cn1cnc(S(=O)(=O)N(CC(=O)NC(C)(C)C)C2Cc3cc(C(=O)NCc4ccccc4)ccc3N(Cc3cncn3C)C2)c1` (configuration not stated), the inhibition in assay [5] was 0%; in assay [1], 1%; in assay [3], 59%. Further, the EC50 in assay [4] (Plasmodium falciparum, 3D7) is 4600 nM.
`Cn1cnc(S(=O)(=O)N(Cc2ccccc2F)C2Cc3cc(C#N)ccc3N(Cc3cncn3C)C2)c1` (stereo in doubt; 212) [listing 1 of 2 here]: the inhibition worked out at 12% in assay [5], 76% in assay [1] and 96% in assay [3].
The matching figures for `COC(=O)c1ccc(CN(C2Cc3cc(C#N)ccc3N(Cc3cncn3C)C2)S(=O)(=O)c2cn(C)cn2)cc1` (configuration not stated): 1%, 10% and 62%.
Turning to `COC(=O)NCCCCN(C1Cc2cc(C#N)ccc2N(Cc2cncn2C)C1)S(=O)(=O)c1ccccn1` (configuration not stated), the inhibition in assay [5] worked out at 25%; in assay [1] it was 84%; in assay [3] it was 99%. Moreover, the EC50 in assay [4] (Plasmodium falciparum, 3D7) came to 230 nM.
In the same order, the values of `Cn1cnc(CN2CC(N(CC3CCN(C(=O)OC(C)(C)C)CC3)S(=O)(=O)c3ccccn3)Cc3cc(-c4ccccc4)ccc32)c1` (configuration not stated) are 0%, 15%, 22% and 2700 nM.
In the case of `Cn1cnc(S(=O)(=O)N(Cc2ccccc2F)C2Cc3cc(C#N)ccc3N(Cc3cncn3C)C2)c1` (stereo in doubt; 212) [listing 2 of 2 here], the EC50 in assay [2] was determined as 500 nM; in assay [4], 580 nM.
Regarding `COCC(=O)N(Cc1ccccc1F)C1Cc2cc(C#N)ccc2N(Cc2cncn2C)C1` (configuration not stated), the inhibition in assay [5] turned out to be 11%; in assay [1], 19%; in assay [3], 56%. Besides, the EC50 in assay [4] (Plasmodium falciparum, 3D7) is 290 nM.
As to `CNC(=O)c1ccc2c(c1)CC(N(CC(=O)NC(C)(C)C)S(=O)(=O)c1cn(C)cn1)CN2Cc1cncn1C` (configuration not stated), the inhibition in assay [5] amounted to 12%; in assay [1], 20%; in assay [3], 69%. Moreover, the EC50 in assay [4] (Plasmodium falciparum, 3D7) is 1200 nM.
As for `COC(=O)N1CCC(CN(C2Cc3cc(C#N)ccc3N(Cc3cncn3C)C2)S(=O)(=O)c2ccccn2)CC1` (configuration not stated), in assay [3], the inhibition was 98% and 100% (2×).
Take `Cn1cncc1CN1CC(N(Cc2ccccc2F)C(=O)c2c[nH]cn2)Cc2cc(C#N)ccc21` (configuration not stated): the inhibition is 39% in assay [5] and 88% in assay [1]. The EC50 in assay [4] (Plasmodium falciparum, 3D7) is 75 nM.
For `COC(=O)N(Cc1ccccc1F)C1Cc2cc(C#N)ccc2N(Cc2cncn2C)C1` (configuration not stated), the inhibition in assay [5] was found to be 6%; in assay [1], 9%; in assay [3], 26%. Further, in assay [4] (Plasmodium falciparum, 3D7), the EC50 amounted to 2900 nM.
The matching figures for `CCS(=O)(=O)c1ccc(CN(C2Cc3cc(C#N)ccc3N(Cc3cncn3C)C2)S(=O)(=O)c2ncn(C)c2C)cc1` (configuration not stated): 10%, 76%, 97% and 640 nM.
For `Cc1ccsc1S(=O)(=O)N(Cc1ccc(S(C)(=O)=O)cc1)C1Cc2cc(C#N)ccc2N(Cc2cncn2C)C1` (configuration not stated), the inhibition worked out at 13% in assay [5], 55% in assay [1] and 97% in assay [3]. Also, in assay [4] (Plasmodium falciparum, 3D7), the EC50 was 830 nM.
In turn, `C=C(Br)CN(C1Cc2cc(C#N)ccc2N(Cc2cnc[nH]2)C1)S(=O)(=O)c1cn(C)cn1` (configuration not stated) displayed an inhibition in assay [3] of 94%. Also, the EC50 in assay [4] (Plasmodium falciparum, 3D7) was 120 nM.
Consider `Cc1c(S(=O)(=O)N(Cc2cc(Br)ccc2F)C2Cc3cc(C#N)ccc3N(Cc3cncn3C)C2)ncn1C` (configuration not stated), for which the inhibition came to 13% in assay [5], 87% in assay [1] and 98% in assay [3]. Further, the EC50 in assay [4] (Plasmodium falciparum, 3D7) is 850 nM.
For `Cn1cnc(S(=O)(=O)N(Cc2ccccc2F)C2Cc3cc(C#N)ccc3N(Cc3cncn3C)C2)c1` (stereo in doubt; 110) [listing 1 of 2 here], the inhibition was 65% in assay [5], 99% in assay [1] and 100% in assay [3].
Take `CN(C)CC(=O)N(Cc1ccccc1F)C1Cc2cc(C#N)ccc2N(Cc2cncn2C)C1` (configuration not stated): the inhibition worked out at 0% in assay [5] and 16% in assay [1]. In addition, the EC50 in assay [4] (Plasmodium falciparum, 3D7) was 2700 nM.
Turning to `Cn1cnc(CN2CC(N(CC3CCN(C(=O)OC(C)(C)C)CC3)S(=O)(=O)c3cn(C)cn3)Cc3cc(-c4ccccc4)ccc32)c1` (configuration not stated), the values for the inhibition in assay [5], in assay [1] and in assay [3] were 0%, 10% and 33%, respectively. In assay [4] (Plasmodium falciparum, 3D7), the EC50 stood at 860 nM.
The matching figures for `COC(=O)N1CCC(CN(C2Cc3cc(C#N)ccc3N(Cc3cncn3C)C2)S(=O)(=O)c2cccnc2)CC1` (configuration not stated): 48%, 93%, 99% and 100 nM.
Take `COC(=O)N1CCC(CN(C2Cc3cc(C#N)ccc3N(Cc3cncn3C)C2)S(=O)(=O)c2nccn2C)CC1` (configuration not stated): the inhibition in assay [5] was found to be 15%; in assay [1], 67%; in assay [3] it was 96%. Further, the EC50 in assay [4] (Plasmodium falciparum, 3D7) is 38 nM.
`Cn1cnc(S(=O)(=O)N(Cc2ccccc2F)C2Cc3cc(C#N)ccc3N(Cc3cncn3C)C2)c1` (stereo in doubt; 110) [listing 2 of 2 here]: the EC50 in assay [2] and in assay [4] was 18 nM each time.
